Screening data from PubChem BioAssay.
APJ agonist – activates the human apelin receptor APJ | P35414 | activation, % at 20 µM | 0.11% of 330,000 active | CHO-K1 APJ PathHunter beta-arrestin, luminescence; 0% DMSO wells, 100% apelin;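 active means activation more than six SD over the plate average, tested at 20 µM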;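 further: 0% = DMSO alone and 100% = apelin-13 at 10 nM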
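Test system: CHO-K1 APJ beta-arrestin complementation cell line. Amount: cell density 1000 per well. Controls: DMSO negative, 10 nM Apelin-13 positive. Signal: luminescent beta-gal fragment complementation, chemiluminescent substrate. Read-out basis: agonist-driven arrestin binding to APJ. Timing: compound stimulation 90 min at 25 °C, detection 60 min.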
APJ antagonist – APJ receptor antagonism. CHO-K1 APJ beta-arrestin complementation, luminescence. inhibition, % at 20 µM. P35414. AID 2521. 0.32% of 330,000 active;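 active means inhibition above about 40% at 20 µM, limit read from the data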;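 further: cells challenged with 10 nM apelin-13 agonist together with compound; plate controls were apelin-13 plus DMSO wells for no effect and DMSO wells lacking apelin-13 for full effect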
m5-HT2A agonist – activates the mouse 5-HT2A serotonin receptor; activation, % at 7.6 µM; CHO-K1 mHTR2A beta-arrestin complementation, luminescence; percent of 30 µM serotonin response; AID 624169; P35363; 0.66% of 360,000 active;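 active means activation above a run cutoff, the mean activation of all tested compounds plus 3 SD, cut at about 14% in these data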;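 further: 0% = plate median of compound wells and 100% = 30 µM serotonin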
CCR6 antagonist – blocks CCL20-driven beta-arrestin recruitment at human CCR6; P51684; CHO-K1 CCR6 PathHunter beta-arrestin, luminescence, CCL20-stimulated; inhibition, % at 20 µM; 0.49% of 340,000 active;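 active means compounds whose inhibition of the agonist-driven luminescence signal at 20 µM reaches about 50%, limit read from the data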;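 further: cells stimulated with CCL20 at 14 nM final; plate controls were DMSO with CCL20 for no effect and DMSO without agonist for full effect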
Target sequence (P51684 whole entry, looked up): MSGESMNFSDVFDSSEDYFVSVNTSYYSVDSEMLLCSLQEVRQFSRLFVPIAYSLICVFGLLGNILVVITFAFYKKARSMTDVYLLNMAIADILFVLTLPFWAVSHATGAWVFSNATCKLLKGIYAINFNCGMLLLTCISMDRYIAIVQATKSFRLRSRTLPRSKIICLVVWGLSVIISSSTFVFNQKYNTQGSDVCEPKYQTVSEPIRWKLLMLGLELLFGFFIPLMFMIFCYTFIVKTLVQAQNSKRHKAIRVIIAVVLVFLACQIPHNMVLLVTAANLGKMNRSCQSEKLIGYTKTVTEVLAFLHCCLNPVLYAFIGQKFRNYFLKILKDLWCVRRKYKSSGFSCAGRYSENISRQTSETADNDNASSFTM
CXCR6 inh – CXCR6 (human) receptor inhibition. O00574. CHO-K1 PathHunter CXCR6 beta-arrestin, luminescence. inhibition, % at 20 µM. 0.36% of 360,000 active. AID 602244; in the data active means inhibition above about 34%, passing the limit was not always enough;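 further: antagonist mode with CXCL16 agonist at 10 nM final; 0% = 10 nM CXCL16 with DMSO and 100% = unstimulated wells without agonist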
NTR1 ag – activates human neurotensin receptor 1; NTR1-U2OS beta-arrestin-GFP spot imaging, agonist mode; activation, % at 20 µM; 0.17% of 330,000 active; AID 493036;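 active means activation at or above 40% of the spot to cytoplasm intensity ratio, with at least 20 cells analyzed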;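 further: 0% = DMSO without peptide and 100% = 100 nM NTR1 peptide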
MOR ag counter – activates human mu opioid receptor in HTR2A counterscreen; shares compounds with m5-HT2A agonist; U2OS OPRM1 beta-arrestin PathHunter, luminescence; DMSO 0%, DAMGO 9.3 µM 100%; activation, % at 9.3 µM; 5.3% of 2,300 active; AID 624380;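 active means mean activation above the mean of DMSO-only wells plus 3 SD, cut at about 0.5% in these data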
HTR2A ag conf – confirmation of mouse HTR2A serotonin receptor agonists; 19% of 2,300 active; shares compounds with m5-HT2A agonist; CHO-K1 PathHunter beta-arrestin recruitment, luminescence; DMSO 0%, 30 µM serotonin 100%; activation, % at 7.6 µM;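 active means mean activation across triplicates above the hit threshold derived in the original primary screen, cut at about 15% in these data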
Active calls of the source: *; nt = not tested or not shown. A selection: hits, their analogues and other compounds. The true share with any hit is near 1.5%.

SMILES | APJ agonist | APJ antagonist | m5-HT2A agonist | CCR6 antagonist | CXCR6 inh | NTR1 ag | MOR ag counter | HTR2A ag conf
Cc1cccc(C)c1NC(=O)c1cn(-c2ccccc2)nc1-c1ccccc1 | -0.7 | -10.8 | 20.8* | 0.6 | -2.3 | 4.3 | -0.7 | 10.1
CC(=O)N1CCCC(C)(C(=O)N(C)Cc2cccc3ccccc23)C1 (centres undefined) | nt | nt | 1.2 | nt | 2.6 | nt | nt | nt
CC(C)(C)C(=O)/C(=C/c1ccc(Cl)cc1)n1cncn1 | -3.4 | -0.2 | 1.0 | 9.2 | 0.2 | 8.0 | nt | nt
CCOc1ccc(S(=O)(=O)N2CCC(C(=O)Nc3cc(S(C)(=O)=O)ccc3Cl)CC2)cc1 | -4.6 | -8.8 | 4.9 | 4.2 | -0.4 | 1.9 | nt | nt
Cc1noc(C)c1CSCC(=O)N(C)CC(=O)Nc1ccccc1Cl | -0.1 | -4.9 | 14.5* | -8.8 | 2.5 | 0.4 | -0.6 | -2.2
CN(CC(=O)Nc1ccc(Cl)cc1)CC(=O)N1CCc2ccccc21 | nt | nt | 16.9* | nt | -9.8 | nt | 0.0 | 2.5
O=C1C=C(c2ccc(-c3ccccc3)c(F)c2)C[C@@H](c2ccc(F)cc2)C1 | 0.5 | -4.0 | 2.1 | 10.5 | -3.7 | 1.6 | nt | nt
Cc1csc(NC(=O)C2CCCN(S(=O)(=O)c3ccc4c(c3)oc(=O)n4C)C2)n1 (centres undefined) | -2.1 | 8.9 | 21.3* | 12.2 | 1.6 | -0.6 | -0.1 | 0.8
CC(C)NC(=O)C1(C)CSCC(=O)N1CC(F)(F)F (centres undefined) | nt | nt | -0.9 | nt | nt | nt | nt | nt
CCOC(=O)C1(CCCc2ccccc2)CCN(Cc2cnn(C)c2)CC1 | -2.3 | 6.7 | -6.2 | 13.8 | 3.9 | 1.6 | nt | nt
CCC(C)NC(=O)C1CCN(S(=O)(=O)c2cc([N+](=O)[O-])ccc2Cl)CC1 (centres undefined) | 7.4 | -75.2 | 24.1* | -6.9 | -9.3 | -1.3 | 0.2 | -2.0
C[C@H](CO)N1C[C@H](C)[C@H](CN(C)S(=O)(=O)c2ccccc2)OCc2ccccc2-c2c(n(C)c3ccccc23)C1=O | nt | nt | 1.0 | nt | -0.9 | nt | nt | nt
Cc1ccc(S(=O)(=O)N(C)c2ccc(C(=O)N(CC(C)C)C3CCS(=O)(=O)C3)cc2)cc1 (centres undefined) | -1.0 | 8.9 | -2.1 | 8.2 | -3.2 | -1.1 | nt | nt
COc1cc2[nH]c(=S)n(Cc3cccs3)c(=O)c2cc1OC | 0.3 | 13.7 | 19.1* | 2.7 | 0.2 | 2.7 | -0.6 | -2.4
CCn1c(CC(=O)Nc2ccc(C)c(Cl)c2)nnc1SCc1ccc(Cl)c(Cl)c1 | 6.5 | -13.8 | -1.6 | 8.0 | 2.5 | -0.8 | nt | nt
CC(=O)Nc1ccc(S(=O)(=O)N2c3ccccc3NC(=O)CC2C)c(Cl)c1 (centres undefined) | 2.2 | -6.3 | 16.9* | 6.5 | 0.1 | -1.3 | -0.3 | -1.4
COc1ccc2oc(C(=O)N3CCN(S(=O)(=O)c4c(C)c(C)cc(C)c4C)CC3)c(C)c2c1 | nt | nt | -5.6 | 11.5 | 16.9 | nt | nt | nt
Cc1ccc(-c2csc(NC(=O)c3cccc(C)c3)c2C(=O)O)cc1 | 4.1 | 12.4 | 14.9* | -13.4 | 1.7 | 1.3 | -0.5 | -1.8
CCN(CC(=O)Nc1c(F)cccc1F)C(=O)C1CCN(S(=O)(=O)c2ccc(C)c(C)c2)CC1 | 4.6 | -7.6 | 1.4 | 11.1 | 5.5 | -0.2 | nt | nt
CCS(=O)(=O)c1nc(S(=O)(=O)c2ccc(C)cc2)c(N2CCCCCC2)s1 | nt | nt | 14.7* | nt | 1.6 | nt | -0.7 | -4.3
CC1(C(=O)Nc2ccc3c(c2)OCCO3)CCC(=O)N1CCOc1ccccc1 (centres undefined) | nt | nt | 5.3 | nt | 6.1 | nt | nt | nt
CCn1c(C)cs/c1=N\S(=O)(=O)c1ccccc1 | -2.1 | 5.0 | -3.4 | -14.0 | -7.9 | -1.3 | nt | nt
Cc1cnc(CN(C)C(=O)C2CCC(=O)N(CCc3ccccc3)C2)[nH]1 (centres undefined) | -0.8 | 5.8 | 20.1* | 2.5 | 4.7 | 0.0 | -0.8 | -3.5
O=C(CCC(=O)OCc1ccc([N+](=O)[O-])cc1)Nc1ccccc1Cl | -3.4 | -2.0 | -0.8 | -6.5 | 3.1 | -1.7 | nt | nt
